What was measured:
Assay type in all cases: functional
[1] = system: Plasmodium berghei; test: Antimalarial activity against Plasmodium berghei ANKA infected in C57BL/6J mouse assessed as decrease of parasitemia level at 5 mg/kg, po administered after 24 hrs post infection measured after 3 days in presence of 15 mg/kg of mefloquine hydrochloride relative to control; parameters: scale not given: the % may be the effect or the level left
Outline: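 Male C57BL/6J mice, 5 weeks old and about 20 g, were infected with P. berghei ANKA (2 × 10⁷ parasitized erythrocytes). At 24 h they got one 200 μL oral dose: 5 mg/kg trioxane plus 15 mg/kg mefloquine hydrochloride in 7:3 Tween 80/ethanol diluted with water. Blood parasitemia was read on day 3 post-infection as % suppression versus untreated infected mice. Four mice per group.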

[2] = system: Plasmodium berghei; test: Antimalarial activity against Plasmodium berghei ANKA infected in C57BL/6J mouse assessed as increase of host survival days at 5 mg/kg, po administered after 24 hrs post infection in presence of 15 mg/kg of mefloquine hydrochloride (reference value: 6.5 days)
[3] = system: Plasmodium berghei; test: Antimalarial activity against Plasmodium berghei ANKA infected in C57BL/6J mouse assessed as decrease of parasitemia level at 15 mg/kg, po administered after 24 hrs post infection measured after 3 days relative to control; parameters: scale not given: the % may be the effect or the level left
Outline: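 Male C57BL/6J mice, 5 weeks old and about 20 g, were infected with P. berghei ANKA at 2 × 10⁷ parasitized erythrocytes. At 24 h post-infection, 4 mice per group received a single oral 200 μL dose in 7:3 Tween 80/ethanol diluted in deionized water. The dose was trioxane 5 mg/kg with mefloquine hydrochloride 15 mg/kg. Parasitemia suppression was read on day 3 versus untreated infected mice.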

[4] = system: Plasmodium berghei; test: Antimalarial activity against Plasmodium berghei ANKA infected in C57BL/6J mouse assessed as increase of host survival days at 15 mg/kg, po administered after 24 hrs post infection (reference value: 6.5 days)
[5] = system: Plasmodium berghei; test: Antimalarial activity against Plasmodium berghei ANKA infected in C57BL/6J mouse assessed as parasitemia level at 5 mg/kg, po administered after 24 hrs post infection measured after 30 days in presence of 15 mg/kg of mefloquine hydrochloride relative to control

Compound | Activity [1] | Survival [2] | Activity [3] | Survival [4] | Activity [5]
C[C@H]1[C@@H]([C@H](C[C@H]2O[C@@H]3O[C@@]4(C)CC[C@H]5[C@H](C)CC[C@@H]([C@H]2C)[C@@]35OO4)OC(=O)Nc2cc(F)cc(F)c2)O[C@@H]2O[C@@]3(C)CC[C@H]4[C@H](C)CC[C@@H]1[C@@]24OO3 | >99.9% | 21.8 days |  |  | 
C[C@H]1[C@@H]([C@H](C[C@H]2O[C@@H]3O[C@@]4(C)CC[C@H]5[C@H](C)CC[C@@H]([C@H]2C)[C@@]35OO4)OC(=O)Nc2ccc(F)cc2)O[C@@H]2O[C@@]3(C)CC[C@H]4[C@H](C)CC[C@@H]1[C@@]24OO3 | >99.9% | 18.8 days |  |  | 
OC(c1cc(C(F)(F)F)nc2c(C(F)(F)F)cccc12)C1CCCCN1 (configuration not stated) [MEFLOQUINE] |  |  | >99.9% | 20.3 days | 
C[C@H]1[C@@H]([C@H](C[C@H]2O[C@@H]3O[C@@]4(C)CC[C@H]5[C@H](C)CC[C@@H]([C@H]2C)[C@@]35OO4)OC(=O)Nc2ccc(Cl)cc2)O[C@@H]2O[C@@]3(C)CC[C@H]4[C@H](C)CC[C@@H]1[C@@]24OO3 | >99.9% | 18.3 days |  |  | 
Cc1cc(NC(=O)O[C@@H](C[C@H]2O[C@@H]3O[C@@]4(C)CC[C@H]5[C@H](C)CC[C@@H]([C@H]2C)[C@@]35OO4)[C@H]2O[C@@H]3O[C@@]4(C)CC[C@H]5[C@H](C)CC[C@@H]([C@H]2C)[C@@]35OO4)ccc1F | >99.9% | 13.5 days |  |  | 
C[C@H]1[C@@H]([C@H](C[C@H]2O[C@@H]3O[C@@]4(C)CC[C@H]5[C@H](C)CC[C@@H]([C@H]2C)[C@@]35OO4)OC(=O)Nc2cccc(F)c2)O[C@@H]2O[C@@]3(C)CC[C@H]4[C@H](C)CC[C@@H]1[C@@]24OO3 | >99.9% | 20.3 days |  |  | 
C[C@H]1[C@@H]([C@H](O)C[C@H]2O[C@@H]3O[C@@]4(C)CC[C@H]5[C@H](C)CC[C@@H]([C@H]2C)[C@@]35OO4)O[C@@H]2O[C@@]3(C)CC[C@H]4[C@H](C)CC[C@@H]1[C@@]24OO3 | >99.9% | 24.8 days |  |  | 
C[C@H]1[C@@H]([C@H](C[C@H]2O[C@@H]3O[C@@]4(C)CC[C@H]5[C@H](C)CC[C@@H]([C@H]2C)[C@@]35OO4)OC(=O)Nc2ccc(F)c(F)c2)O[C@@H]2O[C@@]3(C)CC[C@H]4[C@H](C)CC[C@@H]1[C@@]24OO3 | >99.9% | 25.5 days |  |  | 8%
C[C@H]1[C@@H]([C@H](C[C@H]2O[C@@H]3O[C@@]4(C)CC[C@H]5[C@H](C)CC[C@@H]([C@H]2C)[C@@]35OO4)OC(=O)Nc2ccc(C(F)(F)F)cc2)O[C@@H]2O[C@@]3(C)CC[C@H]4[C@H](C)CC[C@@H]1[C@@]24OO3 | >99.9% | 10.8 days |  |  | 
C[C@H]1[C@@H]([C@H](C[C@H]2O[C@@H]3O[C@@]4(C)CC[C@H]5[C@H](C)CC[C@@H]([C@H]2C)[C@@]35OO4)OC(=O)Nc2cccc(C(F)(F)F)c2)O[C@@H]2O[C@@]3(C)CC[C@H]4[C@H](C)CC[C@@H]1[C@@]24OO3 | >99.9% | 18 days |  |  | 
C[C@H]1[C@@H]([C@H](C[C@H]2O[C@@H]3O[C@@]4(C)CC[C@H]5[C@H](C)CC[C@@H]([C@H]2C)[C@@]35OO4)OC(=O)Nc2ccc([N+](=O)[O-])cc2)O[C@@H]2O[C@@]3(C)CC[C@H]4[C@H](C)CC[C@@H]1[C@@]24OO3 | >99.9% | 22 days |  |  | 
C[C@H]1[C@@H]([C@@H](O)C[C@H]2O[C@@H]3O[C@@]4(C)CC[C@H]5[C@H](C)CC[C@@H]([C@H]2C)[C@@]35OO4)O[C@@H]2O[C@@]3(C)CC[C@H]4[C@H](C)CC[C@@H]1[C@@]24OO3 | >99.9% | 25 days |  |  | 
C[C@H]1[C@@H]([C@H](C[C@H]2O[C@@H]3O[C@@]4(C)CC[C@H]5[C@H](C)CC[C@@H]([C@H]2C)[C@@]35OO4)OC(=O)Nc2ccc(C#N)cc2)O[C@@H]2O[C@@]3(C)CC[C@H]4[C@H](C)CC[C@@H]1[C@@]24OO3 | >99.9% | 17.8 days |  |  | 
C[C@H]1[C@@H]([C@H](C[C@H]2O[C@@H]3O[C@@]4(C)CC[C@H]5[C@H](C)CC[C@@H]([C@H]2C)[C@@]35OO4)OC(=O)Nc2ccc(F)c(Cl)c2)O[C@@H]2O[C@@]3(C)CC[C@H]4[C@H](C)CC[C@@H]1[C@@]24OO3 | >99.9% | 24.8 days |  |  | 8%
C[C@H]1[C@@H]([C@H](C[C@H]2O[C@@H]3O[C@@]4(C)CC[C@H]5[C@H](C)CC[C@@H]([C@H]2C)[C@@]35OO4)OC(=O)Nc2ccc(Br)cc2)O[C@@H]2O[C@@]3(C)CC[C@H]4[C@H](C)CC[C@@H]1[C@@]24OO3 | >99.9% | 12.5 days |  |  | 
C[C@H]1[C@@H]([C@H](C[C@H]2O[C@@H]3O[C@@]4(C)CC[C@H]5[C@H](C)CC[C@@H]([C@H]2C)[C@@]35OO4)OC(=O)Nc2cccc(Cl)c2)O[C@@H]2O[C@@]3(C)CC[C@H]4[C@H](C)CC[C@@H]1[C@@]24OO3 | >99.9% | 26.8 days |  |  | 8%
C[C@H]1[C@@H]([C@H](C[C@H]2O[C@@H]3O[C@@]4(C)CC[C@H]5[C@H](C)CC[C@@H]([C@H]2C)[C@@]35OO4)OC(=O)Nc2ccccc2)O[C@@H]2O[C@@]3(C)CC[C@H]4[C@H](C)CC[C@@H]1[C@@]24OO3 | >99.9% | 17 days |  |  | 

Source: ChEMBL document CHEMBL3120094, “The survival times of malaria-infected mice are prolonged more by several new two-carbon-linked artemisinin-derived dimer carbamates than by the trioxane antimalarial drug artemether” (2014)
